Test results published in ChEMBL document CHEMBL1140866, “New pyrazoline bearing 4(3H)-quinazolinone inhibitors of monoamine oxidase: synthesis, biological evaluation, and structural determinants of MAO-A and MAO-B selectivity” (Bioorg Med Chem, 2009).

Tested on: Mus musculus
Test: Anxiolytic activity in albino mouse assessed as time spent on closed arm at 100 mg/kg, ip by plus-maze test
Assay type: functional
Design: unit not given here
Details: route intraperitoneal
In short: (§1)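 Mice given compounds i.p. at 100 mg/kg in DMSO/water (1:4), about 0.1 mL, 1 h before testing; controls got 0.1 mL vehicle; n = 7–8. Housed eight per cage, 20 ± 2 °C, 12 h light/dark. Each animal did the plus-maze first, then forced swim.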

Row | SMILES | Activity
1 | COc1ccc(/C=C/C(=N/Nc2nc3ccccc3c(=O)n2C)c2ccccc2)cc1 | 225.38
2 | COc1ccc(/C=C/C(=N/Nc2nc3ccccc3c(=O)n2C)c2ccccc2)cc1OC | 209.63
3 | COc1ccc(C2=NN(c3nc4ccccc4c(=O)n3C)C(c3ccco3)C2)cc1 (stereo not drawn) | 226
4 | Cn1c(N2N=C(c3ccc(Cl)cc3)CC2c2cccs2)nc2ccccc2c1=O (stereo not drawn) | 244.5
5 | Cc1ccc(C2=NN(c3nc4ccccc4c(=O)n3C)C(c3ccco3)C2)cc1 (stereo not drawn) | 208.57
6 | Cn1c(N2N=C(c3ccccc3)CC2c2ccc(Cl)cc2)nc2ccccc2c1=O (stereo not drawn) | 154.75
7 | Cn1c(N2N=C(c3ccccc3)CC2c2cccc(Cl)c2)nc2ccccc2c1=O (stereo not drawn) | 218.25

Tested on: Mus musculus
Test: Anxiolytic activity in albino mouse assessed as total number of entries into arms at 100 mg/kg, ip by plus-maze test
Assay type: functional
Details: route intraperitoneal
In short: as §1

Row | SMILES | arm entries [entries]
8 | COc1ccc(/C=C/C(=N/Nc2nc3ccccc3c(=O)n2C)c2ccccc2)cc1 | 4.5
9 | COc1ccc(/C=C/C(=N/Nc2nc3ccccc3c(=O)n2C)c2ccccc2)cc1OC | 5.63
10 | COc1ccc(C2=NN(c3nc4ccccc4c(=O)n3C)C(c3ccco3)C2)cc1 (stereo not drawn) | 5.57
11 | Cn1c(N2N=C(c3ccc(Cl)cc3)CC2c2cccs2)nc2ccccc2c1=O (stereo not drawn) | 2.29
12 | Cc1ccc(C2=NN(c3nc4ccccc4c(=O)n3C)C(c3ccco3)C2)cc1 (stereo not drawn) | 9
13 | Cn1c(N2N=C(c3ccccc3)CC2c2ccc(Cl)cc2)nc2ccccc2c1=O (stereo not drawn) | 4.12
14 | Cn1c(N2N=C(c3ccccc3)CC2c2cccc(Cl)c2)nc2ccccc2c1=O (stereo not drawn) | 3.75

Tested on: Mus musculus
Test: Antidepressant activity in albino mouse assessed as immobility time at 100 mg/kg, ip by forced swim test
Assay type: functional
Details: route intraperitoneal
In short: as §1

Row | SMILES | Activity [%]
15 | COc1ccc(/C=C/C(=N/Nc2nc3ccccc3c(=O)n2C)c2ccccc2)cc1 | 86.75
16 | COc1ccc(/C=C/C(=N/Nc2nc3ccccc3c(=O)n2C)c2ccccc2)cc1OC | 130.57
17 | COc1ccc(C2=NN(c3nc4ccccc4c(=O)n3C)C(c3ccco3)C2)cc1 (stereo not drawn) | 69
18 | Cn1c(N2N=C(c3ccc(Cl)cc3)CC2c2cccs2)nc2ccccc2c1=O (stereo not drawn) | 61.83
19 | Cc1ccc(C2=NN(c3nc4ccccc4c(=O)n3C)C(c3ccco3)C2)cc1 (stereo not drawn) | 64
20 | Cn1c(N2N=C(c3ccccc3)CC2c2ccc(Cl)cc2)nc2ccccc2c1=O (stereo not drawn) | 42.37
21 | Cn1c(N2N=C(c3ccccc3)CC2c2cccc(Cl)c2)nc2ccccc2c1=O (stereo not drawn) | 26.25

Target: T1, Amine oxidase [flavin-containing] A (Rattus norvegicus, UniProt P21396)
T1 sequence (P21396 whole entry): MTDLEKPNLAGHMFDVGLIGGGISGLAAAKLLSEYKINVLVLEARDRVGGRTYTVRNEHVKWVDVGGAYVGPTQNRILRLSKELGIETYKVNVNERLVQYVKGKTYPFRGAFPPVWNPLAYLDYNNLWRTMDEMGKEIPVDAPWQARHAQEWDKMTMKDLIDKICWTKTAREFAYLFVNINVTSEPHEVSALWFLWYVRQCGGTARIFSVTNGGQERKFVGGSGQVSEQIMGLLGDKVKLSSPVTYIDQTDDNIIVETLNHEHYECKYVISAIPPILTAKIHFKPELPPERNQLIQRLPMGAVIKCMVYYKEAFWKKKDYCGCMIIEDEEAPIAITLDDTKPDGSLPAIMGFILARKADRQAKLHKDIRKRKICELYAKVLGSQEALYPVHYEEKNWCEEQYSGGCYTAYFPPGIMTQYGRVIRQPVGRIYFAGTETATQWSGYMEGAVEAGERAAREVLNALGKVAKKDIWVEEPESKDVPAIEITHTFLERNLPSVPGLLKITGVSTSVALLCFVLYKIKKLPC
Test: Inhibition of MAO-A in rat liver homogenate after 60 mins by Lineweaver-Burke plot
Assay type: tissue-based
Details: not given

Row | SMILES | Ki [µM]
22 | COc1ccc(/C=C/C(=N/Nc2nc3ccccc3c(=O)n2C)c2ccccc2)cc1 | 1.15
23 | COc1ccc(/C=C/C(=N/Nc2nc3ccccc3c(=O)n2C)c2ccccc2)cc1OC | 90.7
24 | COc1ccc(C2=NN(c3nc4ccccc4c(=O)n3C)C(c3ccco3)C2)cc1 (stereo not drawn) | 6.8
25 | Cn1c(N2N=C(c3ccc(Cl)cc3)CC2c2cccs2)nc2ccccc2c1=O (stereo not drawn) | 65.3
26 | Cc1ccc(C2=NN(c3nc4ccccc4c(=O)n3C)C(c3ccco3)C2)cc1 (stereo not drawn) | 140
27 | Cn1c(N2N=C(c3ccccc3)CC2c2ccc(Cl)cc2)nc2ccccc2c1=O (stereo not drawn) | 2.7
28 | Cn1c(N2N=C(c3ccccc3)CC2c2cccc(Cl)c2)nc2ccccc2c1=O (stereo not drawn) | 0.9

Same assay, conditions: rat, 1 h; TDE = time-dependent effect

Row | SMILES | Activity
29 | COc1ccc(/C=C/C(=N/Nc2nc3ccccc3c(=O)n2C)c2ccccc2)cc1 | tde
30 | COc1ccc(/C=C/C(=N/Nc2nc3ccccc3c(=O)n2C)c2ccccc2)cc1OC | tde
31 | COc1ccc(C2=NN(c3nc4ccccc4c(=O)n3C)C(c3ccco3)C2)cc1 (stereo not drawn) | tde
32 | Cn1c(N2N=C(c3ccc(Cl)cc3)CC2c2cccs2)nc2ccccc2c1=O (stereo not drawn) | tde
33 | Cc1ccc(C2=NN(c3nc4ccccc4c(=O)n3C)C(c3ccco3)C2)cc1 (stereo not drawn) | tde
34 | Cn1c(N2N=C(c3ccccc3)CC2c2ccc(Cl)cc2)nc2ccccc2c1=O (stereo not drawn) | tde
35 | Cn1c(N2N=C(c3ccccc3)CC2c2cccc(Cl)c2)nc2ccccc2c1=O (stereo not drawn) | tde

Target: T2, Amine oxidase [flavin-containing] B (Rattus norvegicus, UniProt P19643)
T2 sequence (P19643 whole entry): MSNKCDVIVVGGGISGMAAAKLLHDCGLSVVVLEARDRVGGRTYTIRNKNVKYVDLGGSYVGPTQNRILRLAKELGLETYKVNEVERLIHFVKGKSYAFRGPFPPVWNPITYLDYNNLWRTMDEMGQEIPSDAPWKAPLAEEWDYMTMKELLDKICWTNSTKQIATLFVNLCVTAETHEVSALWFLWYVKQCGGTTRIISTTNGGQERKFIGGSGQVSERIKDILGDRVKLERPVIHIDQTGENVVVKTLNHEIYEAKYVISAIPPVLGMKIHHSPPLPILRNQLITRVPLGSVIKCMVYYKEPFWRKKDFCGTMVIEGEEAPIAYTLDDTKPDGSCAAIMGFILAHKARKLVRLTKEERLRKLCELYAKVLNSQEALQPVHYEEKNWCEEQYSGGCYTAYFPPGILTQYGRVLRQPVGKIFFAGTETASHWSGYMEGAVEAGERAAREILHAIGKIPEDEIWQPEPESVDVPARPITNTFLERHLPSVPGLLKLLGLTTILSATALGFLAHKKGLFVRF
Test: Inhibition of MAO-B in rat liver homogenate after 60 mins by residual activity plot
Assay type: tissue-based
Details: not given

Row | SMILES | IC50 [µM]
36 | COc1ccc(/C=C/C(=N/Nc2nc3ccccc3c(=O)n2C)c2ccccc2)cc1 | 399
37 | COc1ccc(/C=C/C(=N/Nc2nc3ccccc3c(=O)n2C)c2ccccc2)cc1OC | 470
38 | COc1ccc(C2=NN(c3nc4ccccc4c(=O)n3C)C(c3ccco3)C2)cc1 (stereo not drawn) | 2.03
39 | Cn1c(N2N=C(c3ccc(Cl)cc3)CC2c2cccs2)nc2ccccc2c1=O (stereo not drawn) | 27.6
40 | Cc1ccc(C2=NN(c3nc4ccccc4c(=O)n3C)C(c3ccco3)C2)cc1 (stereo not drawn) | 77.1
41 | Cn1c(N2N=C(c3ccccc3)CC2c2ccc(Cl)cc2)nc2ccccc2c1=O (stereo not drawn) | 416
42 | Cn1c(N2N=C(c3ccccc3)CC2c2cccc(Cl)c2)nc2ccccc2c1=O (stereo not drawn) | 400

Target: T1, Amine oxidase [flavin-containing] A
Test: Inhibition of MAO-A in rat liver homogenate after 60 mins by residual activity plot
Assay type: tissue-based
Details: not given

Row | SMILES | IC50 [µM]
43 | COc1ccc(/C=C/C(=N/Nc2nc3ccccc3c(=O)n2C)c2ccccc2)cc1 | 9.05
44 | COc1ccc(/C=C/C(=N/Nc2nc3ccccc3c(=O)n2C)c2ccccc2)cc1OC | 68
45 | COc1ccc(C2=NN(c3nc4ccccc4c(=O)n3C)C(c3ccco3)C2)cc1 (stereo not drawn) | 418
46 | Cn1c(N2N=C(c3ccc(Cl)cc3)CC2c2cccs2)nc2ccccc2c1=O (stereo not drawn) | 420
47 | Cc1ccc(C2=NN(c3nc4ccccc4c(=O)n3C)C(c3ccco3)C2)cc1 (stereo not drawn) | 410
48 | Cn1c(N2N=C(c3ccccc3)CC2c2ccc(Cl)cc2)nc2ccccc2c1=O (stereo not drawn) | 3.7
49 | Cn1c(N2N=C(c3ccccc3)CC2c2cccc(Cl)c2)nc2ccccc2c1=O (stereo not drawn) | 1.02

Target: T2, Amine oxidase [flavin-containing] B
Test: Inhibition of MAO-B in rat liver homogenate after 60 mins by Lineweaver-Burke plot
Assay type: tissue-based
Details: not given

Row | SMILES | Ki [µM]
50 | COc1ccc(/C=C/C(=N/Nc2nc3ccccc3c(=O)n2C)c2ccccc2)cc1 | 10.6
51 | COc1ccc(/C=C/C(=N/Nc2nc3ccccc3c(=O)n2C)c2ccccc2)cc1OC | 65.1
52 | COc1ccc(C2=NN(c3nc4ccccc4c(=O)n3C)C(c3ccco3)C2)cc1 (stereo not drawn) | 1.48
53 | Cn1c(N2N=C(c3ccc(Cl)cc3)CC2c2cccs2)nc2ccccc2c1=O (stereo not drawn) | 25.6
54 | Cc1ccc(C2=NN(c3nc4ccccc4c(=O)n3C)C(c3ccco3)C2)cc1 (stereo not drawn) | 88.6
55 | Cn1c(N2N=C(c3ccccc3)CC2c2ccc(Cl)cc2)nc2ccccc2c1=O (stereo not drawn) | 18.4
56 | Cn1c(N2N=C(c3ccccc3)CC2c2cccc(Cl)c2)nc2ccccc2c1=O (stereo not drawn) | 5.8

Same assay, conditions: rat, 1 h; TDE = time-dependent effect

Row | SMILES | Activity
57 | COc1ccc(/C=C/C(=N/Nc2nc3ccccc3c(=O)n2C)c2ccccc2)cc1 | tde
58 | COc1ccc(/C=C/C(=N/Nc2nc3ccccc3c(=O)n2C)c2ccccc2)cc1OC | tde
59 | COc1ccc(C2=NN(c3nc4ccccc4c(=O)n3C)C(c3ccco3)C2)cc1 (stereo not drawn) | tde
60 | Cn1c(N2N=C(c3ccc(Cl)cc3)CC2c2cccs2)nc2ccccc2c1=O (stereo not drawn) | tde
61 | Cc1ccc(C2=NN(c3nc4ccccc4c(=O)n3C)C(c3ccco3)C2)cc1 (stereo not drawn) | tde
62 | Cn1c(N2N=C(c3ccccc3)CC2c2ccc(Cl)cc2)nc2ccccc2c1=O (stereo not drawn) | tde
63 | Cn1c(N2N=C(c3ccccc3)CC2c2cccc(Cl)c2)nc2ccccc2c1=O (stereo not drawn) | tde
